Data: ChEMBL document CHEMBL1138073, “Arylamide derivatives as allosteric inhibitors of the integrin alpha2beta1/type I collagen interaction” (Bioorg Med Chem Lett, 2006)
Activity calls are given as the source filed them. No cut-off for these calls is given here.

Legend:
[1] = Inhibition of collagen binding to integrin alpha-2-beta-1 by ELISA; design: species or system Homo sapiens
Outline: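 Collagen type I (soluble) immobilized on 96-well plate; recombinant GST-tagged α2 I-domain added with increasing concentrations of inhibitor. Bound I-domain detected with peroxidase-conjugated anti-GST antibody, colorimetric read at 405 nm; IC50 derived from concentration series.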

[2] = Inhibition of collagen binding to integrin alpha-2-beta-1 in intact platelets; design: species or system Homo sapiens
Outline: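 Gel-filtered human platelets allowed to adhere to type I collagen immobilized on 96-well plates in presence of inhibitor; inhibition scored by number of bound platelets.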

Platelet = experiment: Inhibition of collagen-induced platelet aggregation at 5 uM; type: functional, cell-based; conditions: Homo sapiens

| SMILES | IC50 [1] [µM] | IC50 [2] [µM] | Activity (Platelet) |
| --- | --- | --- | --- |
| NCCSc1c(N)cccc1NC(=O)c1cccc(C(=O)Nc2cccc(NC(=O)[C@H](N)Cc3ccc4ccccc4c3)c2SCCN)c1 | > 50 | 64.6 | – |
| CC(C)(C)c1cc(NC(=O)CN)c(SCCN)c(NC(=O)c2cccc(C(=O)Nc3cc(C(C)(C)C)cc(NC(=O)CN)c3SCCN)c2)c1 | > 50 | > 100 | – |
| CC(C)(C)c1cc(NC(=O)c2cccc(C(=O)Nc3cc(C(C)(C)C)cc(NC(=O)[C@H](N)Cc4cccnc4)c3SCCN)c2)c(SCCN)c(NC(=O)[C@H](N)Cc2cccnc2)c1 | > 50 | > 100 | – |
| CC(C)(C)c1cc(NC(=O)c2cccc(C(=O)Nc3cc(C(C)(C)C)cc(NC(=O)[C@H](N)Cc4ccc5ccccc5c4)c3SCCN)c2)c(SCCN)c(NC(=O)[C@H](N)Cc2ccc3ccccc3c2)c1 | > 20 | 14.4 | – |
| NCCSc1c(N)cccc1NC(=O)c1cccc(C(=O)Nc2cccc(NC(=O)[C@H](N)Cc3cccnc3)c2SCCN)c1 | > 50 | > 100 | – |
| CC(C)(C)c1ccc(SCCN)c(NC(=O)c2cc(C(=O)Nc3cc(C(C)(C)C)ccc3SCCN)c(OCCN)cc2OCCN)c1 | > 50 | > 100 | – |
| CC(C)(C)c1cc(NC(=O)c2cccc(C(=O)Nc3cc(C(C)(C)C)cc(NC(=O)[C@@H](N)Cc4ccc5ccccc5c4)c3SCCN)c2)c(SCCN)c(NC(=O)[C@@H](N)Cc2ccc3ccccc3c2)c1 | 4.8 | 3.4 | Active |
| CC(C)(C)c1cc(NC(=O)CCCN)c(SCCN)c(NC(=O)c2cccc(C(=O)Nc3cc(C(C)(C)C)cc(NC(=O)CCCN)c3SCCN)c2)c1 | > 50 | > 100 | – |
| NCCSc1c(NC(=O)c2cccc(C(=O)Nc3cccc(NC(=O)[C@H](N)Cc4ccc5ccccc5c4)c3SCCN)c2)cccc1NC(=O)[C@H](N)Cc1ccc2ccccc2c1 | 19.7 | 16.9 | – |
| CC(C)(C)c1cc(NC(=O)c2cccc(C(=O)Nc3cc(C(C)(C)C)cc(NC(=O)[C@H](N)Cc4c[nH]c5ccccc45)c3SCCN)c2)c(SCCN)c(NC(=O)[C@H](N)Cc2c[nH]c3ccccc23)c1 | > 20 | 17.3 | – |
| CC(C)(C)c1cc(NC(=O)c2cccc(C(=O)Nc3cc(C(C)(C)C)cc(NC(=O)[C@@H](N)CCCN=C(N)N)c3SCCN)c2)c(SCCN)c(NC(=O)[C@@H](N)CCCN=C(N)N)c1 | > 50 | > 100 | – |
| NCCOc1cc(C(=O)Nc2cccc(NC(=O)[C@H](N)Cc3ccccc3)c2SCCN)cc(C(=O)Nc2cccc(NC(=O)[C@H](N)Cc3ccccc3)c2SCCN)c1 | > 50 | 43.2 | – |
| NCCSc1c(N)cccc1NC(=O)c1cccc(C(=O)Nc2cccc(NC(=O)[C@@H](N)Cc3ccc4ccccc4c3)c2SCCN)c1 | > 50 | 85.3 | – |
| NCCSc1c(NC(=O)c2cccc(C(=O)Nc3cccc(NC(=O)[C@@H](N)Cc4ccc5ccccc5c4)c3SCCN)c2)cccc1NC(=O)[C@@H](N)Cc1ccc2ccccc2c1 | 6.23 | 10.1 | – |
| C[C@@H](N)C(=O)Nc1cc(C(C)(C)C)cc(NC(=O)c2cccc(C(=O)Nc3cc(C(C)(C)C)cc(NC(=O)[C@@H](C)N)c3SCCN)c2)c1SCCN | > 50 | > 100 | – |
